UHRF1 MBD2 ctr = UHRF1 methylated DNA binding inhibitors, primary screen, counter-screen for MBD2 inhibitor project, biochemical, TR-FRET, human UHRF1, single concentration. E3 ubiquitin-protein ligase UHRF1 (Homo sapiens), Q96T88. UHRF1 binding to methylated oligo. inhibition, % at 4.4 µM. hit rate 0.75% among 370,000. AID 687016, 2013; in the data active = inhibition above about 21%;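 also: UHRF1 SRA domain binding a hemimethylated CpG hairpin DNA probe; 0% = median of test compound wells and 100% = reference inhibitor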
Target sequence (Q96T88 whole entry, looked up, the tested form may be a part): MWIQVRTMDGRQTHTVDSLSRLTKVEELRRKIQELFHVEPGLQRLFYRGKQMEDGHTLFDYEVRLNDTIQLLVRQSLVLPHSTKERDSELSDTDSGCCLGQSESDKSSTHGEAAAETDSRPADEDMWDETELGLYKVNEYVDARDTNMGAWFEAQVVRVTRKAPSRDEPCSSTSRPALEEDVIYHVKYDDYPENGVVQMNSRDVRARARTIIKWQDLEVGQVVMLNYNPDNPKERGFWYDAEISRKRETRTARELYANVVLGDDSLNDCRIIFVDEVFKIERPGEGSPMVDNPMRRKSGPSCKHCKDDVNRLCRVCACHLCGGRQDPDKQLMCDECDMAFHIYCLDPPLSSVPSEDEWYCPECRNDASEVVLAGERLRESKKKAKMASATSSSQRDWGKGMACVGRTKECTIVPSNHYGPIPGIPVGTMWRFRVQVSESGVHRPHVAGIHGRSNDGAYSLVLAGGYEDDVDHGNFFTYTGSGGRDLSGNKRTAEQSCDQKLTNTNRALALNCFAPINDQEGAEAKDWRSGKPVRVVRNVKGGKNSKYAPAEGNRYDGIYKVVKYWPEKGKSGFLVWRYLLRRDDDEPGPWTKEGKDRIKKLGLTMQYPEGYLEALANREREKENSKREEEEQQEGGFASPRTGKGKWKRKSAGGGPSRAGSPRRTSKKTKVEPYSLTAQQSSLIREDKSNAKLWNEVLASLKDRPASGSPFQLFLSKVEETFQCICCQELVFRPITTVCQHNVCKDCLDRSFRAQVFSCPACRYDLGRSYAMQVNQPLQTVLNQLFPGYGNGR
RBBP9 inh = human RBBP9 inhibitors, primary screen, biochemical, fluorescence polarization, FP-Rh probe, HTS; inhibition, % at 7.94 µM; AID 1515, 2009; recombinant RBBP9; Serine hydrolase RBBP9 (Homo sapiens), O75884; hit rate 0.2% among 220,000;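 active = inhibition above the campaign mean of all tested compounds plus 3 SD, cut at about 14% in these data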;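 also: plate controls were DMSO wells with RBBP9 for no effect and wells lacking RBBP9 protein for full effect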
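Test system: recombinant human RBBP9. Quantity: 2.5 µM RBBP9 dispensing solution, before mixing. Detection: FP readout at 525/598 nm. Reagent: Serine-hydrolase probe FP-Rh, 375 nM pre-mixing. Measure: % inhibition. Control set: DMSO-treated enzyme wells and wells lacking RBBP9. Buffer or medium: Tris-NaCl-Pluronic buffer, pH 8.0. Times: preincubation 30 min plus labeling 45 min at 25 °C.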
ABHD5-PLIN5 inh = ABHD5-PLIN5 interaction inhibitors, primary screen, cell lysate, split luciferase complementation, luminescence | Perilipin-5 (Homo sapiens) + 1-acylglycerol-3-phosphate O-acyltransferase ABHD5 (Homo … | Split G. princeps luciferase complementation, 4 h | inhibition, % at 4 µM | hit rate 0.78% among 360,000 | AID 602281, 2012;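 active = inhibition above the mean inhibition across every tested compound plus 3 SD, cut at about 22% in these data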;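 also: 0% = DMSO only wells and the 100% control is not disclosed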
LEDGF integ inh = blockers of LEDGF/p75-dependent integrase strand transfer – biochemical, TR-FRET, high throughput, primary screen. inhibition, % at 3.7 µM. TR-FRET IN-LEDGF/p75 DNA integration, Eu/Cy5. hit rate 0.64% among 370,000. AID 743269, 2014. HIV-1 integrase (with human LEDGF/p75);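 active = inhibition above the screen-wide mean plus 3 SD, cut at about 13% in these data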;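 also: signal is the Cy5 over europium emission ratio at 671 and 618 nm; 0% = plate median of compound wells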
MBD2 inh = inhibitors of MBD2 binding to methylated DNA, primary screen, biochemical, TR-FRET, DNA-binding domain, human; hit rate 0.31% among 370,000; Methyl-CpG-binding domain protein 2 (Homo sapiens), Q9UBB5; inhibition, % at 4.4 µM; MBD2 binding to methylated oligonucleotide; in the data active = inhibition above about 13%
PRMT1 inh = PRMT1 methyltransferase inhibitors, primary screen, biochemical, fluorescence polarization | Protein arginine N-methyltransferase 1 (Homo sapiens), Q99873 | recombinant PRMT1, activity-based probe fluorescence polarization | inhibition, % at 2.79 µM | hit rate 1.3% among 370,000;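 active = inhibition above about 21% made by adding two undisclosed values, limit read from the data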
Starred values were filed as active, the others as inactive; . = no result given. Shown are actives, neighbours in structure and some others; about 3.1% of the full set was active somewhere.

SMILES	UHRF1 MBD2 ctr	RBBP9 inh	ABHD5-PLIN5 inh	LEDGF integ inh	MBD2 inh	PRMT1 inh
CCOC(=O)C1=CN(Cc2cccc(F)c2)S(=O)(=O)N(CC)C1c1ccc(Br)cc1F (configuration not stated)	21.2*	.	-4.5	12.1	13.0	-3.6
Cc1cc(-c2nnc(SCC(=O)Nc3nc(-c4ccccc4)cs3)o2)no1	-2.0	-4.7	-5.1	5.1	2.6	24.7*
COc1ccccc1Cn1c(SCC(N)=O)nc2c(oc3ccccc32)c1=O	61.4*	-3.9	11.0	-0.8	0.9	1.5
OCCN(CC#CC(O)(c1ccccc1)c1cccc(F)c1)CCO (configuration not stated)	25.9*	-5.7	-1.7	-4.6	9.1	4.5
O=C(COC(=O)c1ccc([N+](=O)[O-])o1)Nc1nc2ccccc2s1	28.6*	-1.9	-5.3	0.6	-0.7	4.8
CCOc1ccc(C=Nn2c(-c3ccc(F)cc3)n[nH]c2=S)cc1	-2.4	.	.	2.4	-5.8	23.0*
COc1cc(C(=O)OCC(=O)Nc2c(C)n(C)n(-c3ccccc3)c2=O)c([N+](=O)[O-])cc1OC	32.2*	.	0.1	5.5	2.1	-2.5
CCn1c(SCC(N)=O)nc2ccccc2c1=O	25.0*	-12.5	-2.4	-1.6	4.4	1.5
CC1(c2nnnn2-c2ccc(F)cc2)CCCC(=O)N1CCc1c[nH]c2ccccc12 (configuration not stated)	3.2	.	.	4.5	2.7	-4.2
COC(=O)[C@H](CC(C)C)N(CCc1cn(Cc2ccc(C)cc2)nn1)S(=O)(=O)c1ccc(F)cc1Br	-1.4	.	.	0.4	6.2	-0.1
CN1CCN(C(=O)CCCN2C(=O)/C(=C/c3ccccc3)SC2=S)CC1	-3.3	.	-0.2	-2.6	-2.2	5.8
O=C(Nc1ccc2[nH]ccc2c1)c1cc(-c2ccc(Cl)cc2)nc2ccccc12	0.7	.	.	-1.5	2.1	8.7
CN1CC=C(c2ccccc2)N(c2ccc(Br)cc2)C1=O	-0.8	.	.	0.8	-1.1	4.1
O=C(CN1c2cccc3cccc(c23)S1(=O)=O)Nc1ccccc1	68.5*	-4.4	0.2	7.1	-8.7	-2.9
CCN(C(=O)COC(=O)/C=C/c1ccc(OC)c(OC)c1)c1c(N)n(Cc2ccccc2)c(=O)[nH]c1=O	2.1	.	1.3	-4.5	-0.4	4.7
O=C(O)c1ccc(S(=O)(=O)/N=C2\C=C(Nc3ccccc3F)C(=O)c3ccccc32)cc1	7.4	.	-29.8	59.7*	-11.0	4.0
N#Cc1ccc(OC[C@@H](O)CN2CCC(C(O)(c3ccccc3)c3ccccc3)CC2)cc1F	1.6	.	.	0.7	3.3	-0.7
COc1cccc(NC(=O)CSc2nc(O)c(C)c(=O)n2-c2ccc(C)cc2)c1	2.9	.	-6.8	-0.8	2.7	24.5*
COC(=O)C1CCC(=S)N1C(=O)c1ccccc1 (configuration not stated)	26.8*	.	-16.0	-0.6	-3.2	11.4
CCOC1=C2[C@H](c3ccccc3)N(S(=O)(=O)c3ccc(C)cc3)[C@H](C(C)C)[C@H]2C(C#N)(C#N)C(C#N)(C#N)C1	-1.0	.	.	1.3	2.2	-5.6
COc1cccc(CC2(CO)CCCN(Cc3ccccc3Cl)C2)c1 (configuration not stated)	-0.8	.	0.6	3.0	-3.8	-4.0
COc1cccc(CNC(=O)CCC2CCCN(C(=O)c3ccoc3)C2)c1 (configuration not stated)	24.8*	-8.8	-0.8	-5.4	11.4	2.7
CCC(=O)c1ccc(OCc2cn(CC(=O)c3ccc(O)cc3)nn2)cc1	21.7*	.	13.7	6.6	8.4	-2.0
COC(=O)C1=C(C)N(Cc2cccc(C(F)(F)F)c2)C(=NCc2cc(OC)c(OC)c(OC)c2)NC1c1cccc(C(F)(F)F)c1 (configuration not stated)	-3.3	.	.	3.5	-3.4	-4.3
CN(C)CCNC(=O)COc1ccc(C23CC4CC(CC(C4)C2)C3)cc1	1.3	-3.5	23.0*	2.1	2.9	1.9
CC(C)OC(=O)CSc1nc2ccccc2s1	23.2*	-11.3	-3.7	2.5	9.9	1.8

Bioassay records deposited in PubChem by The Scripps Research Institute Molecular Screening Center.
